Assay results pooled from the literature.
Protocols differ between the studies behind these lines.
Target: Tyrosine-protein kinase ABL2 (ABL2, Homo sapiens, UniProt P42684)

For `COCCOc1nc(-c2ccc(Cl)nc2)nc2c1CN(C(=O)c1ncn3ccccc13)CC2`, the remaining binding was 100% (cell-free assay; competition with immobilised ligand; 0.1 µM).
The inhibition of `CCCS(=O)(=O)Nc1ccc(F)c(C(=O)c2c[nH]c3ncc(-c4ccc(Cl)cc4)cc23)c1F` is reported as under 20% (enzyme activity; inhibitor; 1 µM).
`CC(C)(C)c1nc(-c2cccc(NS(=O)(=O)c3c(F)cccc3F)c2F)c(-c2ccnc(N)n2)s1` gave a remaining activity of 77% (enzyme activity; inhibitor; radiometric; 1 µM).
With `C[C@H](c1ccc(F)cc1)N(Cc1cccc(C(=O)O)c1)C(=O)c1cnc2ccccc2c1` the remaining binding was 82% (cell-free assay; competition with immobilised ligand; 1 µM).
For `CC(C)(O)[C@H]1CC[C@H](Nc2ccc3ncc(-c4cccc(C(F)(F)F)c4)n3n2)CC1`, the remaining activity was 76.5% (enzyme activity; inhibitor; 1 µM).
For `CNc1cccc2cc(C(=O)Nc3ccc(C(=O)O)cc3)c(=O)[nH]c12`, the inhibition was -3.6% (enzyme activity; inhibitor; 10 µM).
`CCCOc1ccc(OC)c(F)c1C(=O)c1ccc(C(=O)N[C@@H]2CNC[C@H]2NC(=O)c2ccc3[nH]ncc3c2)cc1` gave a remaining activity of 89% (enzyme activity; inhibitor; 10 µM).
With `CCN(CC)c1ccc(C2=NNC(=O)CC2C)cc1[N+](=O)[O-]` (stereo not shown) the remaining activity was 89% (enzyme activity; inhibitor; 10 µM).
The remaining activity of `Cc1cnc(NC2CCOCC2)nc1-n1cnc(C(=O)NC(CN)c2cc(F)cc(Cl)c2)c1` (stereo not shown) is reported as 87% (enzyme activity; inhibitor; radiometric; 1 µM).
For `CC/C(=N\NC(=O)NCc1cccc(O)c1)c1ccc(O)c(C)c1O`, the inhibition was -0.2% (enzyme activity; inhibitor; 0.1 µM).
For `Cc1ccc(Nc2nccc(N(C)c3ccc4c(C)n(C)nc4c3)n2)cc1S(N)(=O)=O`, the inhibition was 84% (enzyme activity; inhibitor; 10 µM).
`Cc1ccc(C(=O)NCc2ccsc2)cc1C#Cc1cn(C(C)C)c2ncnc(N)c12` gave an activity vs control of 6% (enzyme activity; inhibitor; 1 µM).
The remaining signal of `N#CCCc1ccc2c(c1)-c1[nH]c3ccc([N+](=O)[O-])cc3c1CC(=O)N2` is reported as 49.8% (cell-free assay; 0.5 µM).
For `O=C(Nc1ccc(Oc2ccc(F)cc2)cc1)N1CCc2ncccc2[C@H]1c1ccc(F)cc1`, the remaining binding was 88% (cell-free assay; competition with immobilised ligand; 1 µM).
The inhibition of `CNC(=O)c1cc(Oc2ccc(NC(=O)Nc3ccc(Cl)c(C(F)(F)F)c3)cc2)ccn1` is reported as 11% (enzyme activity; inhibitor; 0.3 µM).
For `Cc1sc(C(=O)NC2COC2)cc1-n1cc(NC(=O)Nc2c(F)cccc2Cl)cn1`, the remaining activity was 123% (enzyme activity; inhibitor; 10 µM).
For `Cc1c(NC(=O)c2cc(C(N)=O)nc3cc(F)ccc23)c(C(F)(F)F)nn1Cc1ccc(C(C)(C)C)cc1`, the remaining binding was 87% (cell-free assay; competition with immobilised ligand; 1 µM).
The inhibition of `COc1cc2ncnc(Nc3ccc(Oc4ccccc4)cc3C)c2cc1OC` is reported as 16% (enzyme activity; inhibitor; 1 µM).
`CN(C)c1ncnc(-c2ccc3nc(Nc4cc(CN5CCN(C(=O)CC(F)(F)F)CC5)ccn4)[nH]c3c2)c1Cl` gave a remaining binding of 71% (cell-free assay; competition with immobilised ligand; 1 µM).
With `O=C1Nc2ccc(Cl)cc2C1=Cc1cc(Cl)c(O)c(Cl)c1` the remaining signal was 80.4% (cell-free assay; 0.5 µM).
`O=C1NC(c2ccccn2)Sc2ccccc21` (stereo not shown) gave a remaining binding of 85% (cell-free assay; competition with immobilised ligand; 1 µM).
With `Cc1ccc(C(=O)Nc2ccc(CN3CCN(C)CC3)c(C(F)(F)F)c2)cc1C#Cc1cnc2cccnn12` the remaining activity was 3.2% (enzyme activity; inhibitor; 23.5 nM).
